Measured values pooled from the literature.
Compare with care: the assays were run in different laboratories.
Cell line: HepG2
Effect on: cell growth or viability

CCCCCNC[C@@H](O)c1cc(Cl)cc2c1-c1ccc(Cl)cc1C2 — CC50 (48 h): 6 µM
COCC(=O)N1CCC[C@H](C(=O)NCc2nc(-c3ccc(C)cc3)cs2)C1 — CC50 (ATP luminescence; 96 h): > 50 µM
O[C@@H](CNCCCC(F)(F)F)c1cc(Cl)cc2c1-c1ccc(Cl)cc1C2 — CC50 (48 h): 13.8 µM
COCC(=O)N1CCC[C@H](C(=O)NCc2nc(-c3cccnc3)cs2)C1 — CC50 (ATP luminescence; 96 h): > 50 µM
Cn1cc2c3c1C(=O)C(NCCc1ccc(O)cc1)=CC3=NCC2 — CC50 (MTT; 72 h): 1 µM
CCCCCCNC[C@H](O)c1cc(Cl)cc2c1-c1ccc(Cl)cc1C2 — CC50 (48 h): 4.8 µM
COC(CNC1=CC2=NCCc3c[nH]c(c32)C1=O)c1c[nH]c2ccccc12 (stereo not drawn) — CC50 (MTT; 72 h): 20 µM
Cn1nc2c(=O)n(C3CC3)ncc2c1[C@](O)(c1cnc(C(F)(F)F)c(Cl)c1)C(F)(F)F — CC50 (ATP luminescence): 38 µM
O=C1c2[nH]cc3c2C(=NCC3)c2c(-c3ccc(O)cc3)c[nH]c21 — CC50 (MTT; 72 h): 0.3 µM
O[C@@H](CN[C@@H](COCC1CC1)Cc1ccccc1)c1cc(Cl)cc2c1-c1ccc(Cl)cc1C2 — CC50 (48 h): 19.9 µM
Cn1cc2c3c1C(=O)C(NCCc1ccc(O)cc1)=CC3=[N+](C)CC2 — CC50 (MTT; 72 h): 0.5 µM
COCC(=O)N1CCCC(C(=O)NCc2nc(-c3ccccc3)cs2)C1 (racemic) — CC50 (ATP luminescence; 96 h): > 50 µM
CCCCCCCNCC(O)c1cc(Cl)cc2c1-c1ccc(Cl)cc1C2 (racemic) — CC50 (48 h): 5.7 µM
COC1=CC2=[N+](C)CCc3c[nH]c(c32)C1=O — CC50 (MTT; 72 h): 12.5 µM
COCC(=O)N1CCC[C@H](C(=O)NCc2nc(-c3ccc(OC)cc3)cs2)C1 — CC50 (ATP luminescence; 96 h): > 50 µM
